In the library only some 2.3% were active in any assay of this set; here they are far more common.
FN deposit inh: fibronectin deposition inhibition; AH1F fibroblasts, Alexa488-fibronectin deposition fluorescence, overnight; inhibition, % at 12.6 µM; 350,000 tested, 0.086% active;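 active means mean inhibition across replicates of 30% or more, regardless of how many single replicates reach that level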;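 further: positive control wells lacked labelled fibronectin entirely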
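Schedule: 1 h cell adhesion before compound, then overnight fibronectin incubation; test system: AH1F fibroblast monolayer depositing Alexa488-labelled fibronectin into matrix; quantity: 10000 AH1F cells per well; probe or stimulus: fluorescent fibronectin at 24 nM final; signal: fluorescence, ex 485 nm, em 525 nm; evaluation: percent inhibition as loss of matrix-bound fibronectin fluorescence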
PAX8 inh HTS: PAX8 transcriptional activity inhibition; RMG-I TPO-luciferase reporter, SteadyGlo, 24 h; inhibition, % at 12.6 µM; 360,000 tested, 1.2% active;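 active means mean replicate inhibition at least 60% with every replicate also reaching 60%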;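 further: luciferase light reporting Pax8 driven TPO promoter activity; plate controls were median of neutral control wells for no effect and mitoxantrone controls for full effect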
HIV Env fusion: HIV envelope-mediated fusion inhibition; HeLa-JRFL Env/CEM21 cell fusion, luciferase; inhibition, % at 12.3 µM; 360,000 tested, 1.1% active; AID 651610;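 active means mean replicate inhibition score of at least 50 and every replicate individually at or above 50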;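 further: 0% = plate neutral controls and 100% = maraviroc near 300 nM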
CFTR F508del cor: correctors of CFTR F508del function in bronchial epithelial cells; CFBE cells, YFP halide quenching; stimulated with forskolin plus potentiator P3; % fluorescence drop versus neutral controls; activity (quench increase), % at 7.58 µM; 350,000 tested, 0.36% active; AID 720511;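 active means mean added fluorescence quench of at least 8% versus neutral control, with both replicates also reaching 8%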;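 further: cells transiently co-express mutant CFTR-F508del with the halide-sensitive YFP; corrector assay measuring rescue of mutant channel to the surface after 24 h compound exposure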
PGC1a acetyl inh: lowers PGC1a acetylation signal in U2OS cells. 350,000 tested, 0.17% active. inhibition, % at 15.6 µM. AlphaScreen anti-acetyl-lysine; with virally co-expressed GCN5 acetyltransferase. AID 651687;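 active means every replicate shows inhibition of at least 40%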;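 further: 0% = neutral control wells and 100% = positive control wells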
EWS-Fli block: blocks EWS/Fli oncoprotein-driven transcription. 350,000 tested, 0.67% active. A673 NR0B1-luciferase reporter, viability-normalised. inhibition, % at 12.6 µM;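 active means mean inhibition of at least 50% after viability correction, with every replicate also passing that limit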;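 further: firefly luciferase signal divided by Alamar Blue viability fluorescence both relative to DMSO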
The depositor's hits bear a star; [ ] = dose if it differs, or a comment.

For COc1ccc(-c2ncncc2-c2ccc(Cl)cc2)c(O)c1 the results were FN deposit inh 5.3, PAX8 inh HTS 0.2, HIV Env fusion 56.2*, CFTR F508del cor -1.3, PGC1a acetyl inh 22.7 and EWS-Fli block 7.7.
`C[C@@H]1CN([C@H](C)CO)C(=O)c2cc(NC(=O)C3CCCCC3)ccc2O[C@@H](C)CCCCO[C@@H]1CN(C)S(C)(=O)=O` gave PAX8 inh HTS -26.1, HIV Env fusion 4.1[16.7 µM], CFTR F508del cor -2.1, PGC1a acetyl inh 3.2 and EWS-Fli block 1.8.
Screening COc1ccc(NC(=O)Nc2ccc3c(c2)CC(=O)N([C@H](C)CO)C[C@H](C)[C@@H](CN(C)S(=O)(=O)c2ccc(C)cc2)O3)cc1 returned PAX8 inh HTS -5.2, CFTR F508del cor 1.3, PGC1a acetyl inh 8.0 and EWS-Fli block 1.9.
`C=CCn1c(Cc2ccc(OCC)cc2)nnc1SCC(N)=O` gave FN deposit inh 1.4, HIV Env fusion 77.3* and PGC1a acetyl inh 10.9.
C[C@H](CO)N1C[C@H](C)[C@H](CN(C)Cc2ccc(Oc3ccccc3)cc2)OCc2cnnn2CCCC1=O was read as FN deposit inh 14.8, HIV Env fusion -4.9[16.7 µM], CFTR F508del cor 3.6, PGC1a acetyl inh 14.9 and EWS-Fli block 14.3.
For CCCCN1C(=O)CC(C(=O)OCC)=C1C the results were FN deposit inh 1.0, PAX8 inh HTS -10.1, HIV Env fusion 0.6, CFTR F508del cor 11.0* and EWS-Fli block 4.9.
`O=C(C[C@@H]1CC[C@@H](NC(=O)c2ccccc2)[C@H](CO)O1)NCc1ccc(Oc2ccccc2)cc1` gave FN deposit inh 3.9, PAX8 inh HTS 28.8, HIV Env fusion 32.0[16.7 µM], CFTR F508del cor -0.7, PGC1a acetyl inh -1.7 and EWS-Fli block 11.5.
Screening CC(C)(C)NCC(=Cc1ccccc1)C(=O)c1ccccc1 returned FN deposit inh 12.9, PAX8 inh HTS 74.0*, HIV Env fusion -408.3, CFTR F508del cor -7.5 and EWS-Fli block 56.6*.
`CN(C)c1ncnc2c1nnn2C1OC(CO)C(O)C1O` (stereo unspecified) gave FN deposit inh -1.1, PAX8 inh HTS 91.1*, HIV Env fusion -66.7, CFTR F508del cor 2.0, PGC1a acetyl inh 13.9 and EWS-Fli block 26.3.
Screening C[C@H](CO)N1C[C@H](C)[C@@H](CN(C)Cc2ccc(Oc3ccccc3)cc2)Oc2ccc(NC(=O)Cc3cn(C)c4ccccc34)cc2CC1=O returned PAX8 inh HTS 65.3*, HIV Env fusion -64.8[16.7 µM], CFTR F508del cor -4.9, PGC1a acetyl inh -19.6 and EWS-Fli block 13.8.
COc1ccc(NC(=O)c2nc(C)c(C3(C)CC(c4ccccc4)=NO3)s2)cc1 (stereo unspecified) was read as FN deposit inh 2.2, PAX8 inh HTS 43.6, HIV Env fusion -302.9, CFTR F508del cor 14.3*, PGC1a acetyl inh 3.7 and EWS-Fli block 54.8*.
`CNC[C@@H]1OCCCC[C@@H](C)Oc2ccc(NS(=O)(=O)c3c(C)noc3C)cc2C(=O)N([C@@H](C)CO)C[C@H]1C` gave PAX8 inh HTS 18.2, HIV Env fusion -6.6[16.7 µM], CFTR F508del cor -2.0, PGC1a acetyl inh -3.4 and EWS-Fli block -12.5.
`Cc1ccc(C(=O)N/N=C/c2ccc(-c3cccc(C(F)(F)F)c3)o2)cn1` gave FN deposit inh 0.7, PAX8 inh HTS 25.4, HIV Env fusion -98.5, CFTR F508del cor 5.3, PGC1a acetyl inh 5.2 and EWS-Fli block 50.4*.
Screening C[C@@H]1CN([C@H](C)CO)C(=O)c2cc(NC(=O)Nc3ccc4c(c3)OCO4)ccc2O[C@H]1CN(C)Cc1ccncc1 returned FN deposit inh 6.3, PAX8 inh HTS 4.1, HIV Env fusion 58.2*, CFTR F508del cor -0.9, PGC1a acetyl inh -1.2 and EWS-Fli block -3.1.
For O=C(CN1C(=O)c2ccccc2S1(=O)=O)c1ccc(OC(F)F)cc1 the results were PGC1a acetyl inh -1.0.
For Cc1nnc(SC(C)C(=O)Nc2ncc(Cl)cc2Cl)n1Cc1ccccc1 (stereo unspecified) the results were PGC1a acetyl inh 22.7.
Screening C[C@@H]1CN([C@@H](C)CO)S(=O)(=O)c2ccc(C#Cc3ccccn3)cc2O[C@H]1CN(C)C(=O)C1CC1 returned FN deposit inh 6.1, HIV Env fusion -5.0[16.7 µM], CFTR F508del cor 2.1, PGC1a acetyl inh -9.1 and EWS-Fli block -2.1.

Assay outcomes (PubChem BioAssay)
